# Compound activity from PubChem BioAssay.
# RBBP9 inhibitor: inhibitors of human serine hydrolase RBBP9 | inhibition, % at 7.94 µM | hit rate 0.2% among 220,000 | O75884 | AID 1515 | recombinant RBBP9, FP-Rh probe fluorescence polarization;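 active = inhibition above the campaign mean of all tested compounds plus 3 SD, cut at about 14% in these data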;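 note: plate controls were DMSO wells with RBBP9 for no effect and wells lacking RBBP9 protein for full effect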
# Target sequence (O75884 whole entry, looked up): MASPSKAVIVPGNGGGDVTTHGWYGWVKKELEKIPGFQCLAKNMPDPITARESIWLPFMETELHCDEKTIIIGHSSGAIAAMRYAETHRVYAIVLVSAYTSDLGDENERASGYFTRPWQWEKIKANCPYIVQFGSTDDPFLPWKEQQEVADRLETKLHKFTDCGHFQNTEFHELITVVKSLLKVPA
#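 Measured by – fluorescence polarization · Test system – RBBP9 protein · Input – 2.5 µM RBBP9 dispensing solution, before mixing · Measure – percent inhibition from mP, scaled between DMSO and no-protein wells · Benchmarks – DMSO-treated enzyme wells and wells lacking RBBP9 · Times – preincubation 30 min plus labeling 45 min at 25 °C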
# GSTO1 counter: blocks human GSTO1 in RBBP9 counter-screen; P78417; recombinant GSTO1, activity-based probe fluorescence polarization; inhibition, % at 5.96 µM; hit rate 1.1% among 300,000; AID 1974;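 active = inhibition above the campaign mean inhibition plus 3 SD, cut at about 35% in these data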;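 note: 0% = GSTO1-1 with DMSO and 100% = wells lacking GSTO1-1 enzyme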
# Target sequence (P78417 whole entry, looked up): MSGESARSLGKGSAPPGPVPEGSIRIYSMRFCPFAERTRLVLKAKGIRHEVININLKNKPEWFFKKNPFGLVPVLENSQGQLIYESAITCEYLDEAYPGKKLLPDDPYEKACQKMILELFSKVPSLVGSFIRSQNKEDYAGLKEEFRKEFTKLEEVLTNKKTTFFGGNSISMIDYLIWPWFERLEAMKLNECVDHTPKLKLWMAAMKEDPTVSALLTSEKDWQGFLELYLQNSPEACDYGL
# PRMT1 FP inh: PRMT1 (human) inhibition, primary screen; recombinant PRMT1, activity-based probe fluorescence polarization; hit rate 1.3% among 370,000; Q99873; inhibition, % at 2.79 µM;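 active = inhibition above about 21% made by adding two undisclosed values, limit read from the data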
# PAD4 FP inh: PAD4 (human) enzyme inhibition. Q9UM07. recombinant PAD4, RCA probe fluorescence polarization. inhibition, % at 6.36 µM. hit rate 0.41% among 330,000;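 active = percent inhibition above a cutoff equal to the mean of all tested compounds plus 3 SD, cut at about 15% in these data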;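 note: 0% = PAD4 with RCA probe and DMSO and 100% = probe without PAD4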
# SIAE primary: human SIAE inhibition, primary screen | SIAE FP-Rh probe binding, fluorescence polarization | inhibition, % at 9.66 µM | hit rate 0.69% among 370,000;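 active = inhibition above a cutoff: mean of compounds within the control limits plus 3 SD of those, cut at about 17% in these data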;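 note: 0% = plate median of compound wells and 100% = probe without SIAE protein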
# PRMT1 confirm: PRMT1 (human) inhibition, FP confirmation. recombinant His-PRMT1, activity-based probe fluorescence polarization. shares compounds with PRMT1 FP inh. hit rate 42% among 3,300. inhibition, % at 2.79 µM;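 active = mean inhibition across replicates above the hit cutoff derived for the earlier primary screen, cut at about 22% in these data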
# SIAE confirm: human SIAE inhibition, confirmation | AID 1117263 | shares compounds with SIAE primary | inhibition, % at 9.66 µM | SIAE FP-Rh activity-based probe, fluorescence polarization | hit rate 13% among 2,300;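 active = mean inhibition of the replicates above the hit cutoff set in the primary screen, cut at about 17% in these data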;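 note: 0% = SIAE with DMSO and probe and 100% = probe without SIAE; inhibitors lower polarization as more probe stays unbound to SIAE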
# Numbers without * were called inactive; · = not tested or not shown; + = active, no number. In the library only some 2.7% were active in any assay of this set; here they are far more common.
SMILES,RBBP9 inhibitor,GSTO1 counter,PRMT1 FP inh,PAD4 FP inh,SIAE primary,PRMT1 confirm,SIAE confirm
O=C1NC(=O)C(=Cc2c(Cl)cccc2Cl)C(=O)N1,·,·,31*,·,-1,19,·
CC[C@@H](CO)NC(=O)[C@@H]1C=C2c3cccc4[nH]cc(c34)C[C@H]2N(C)C1,·,·,30*,·,16,19,·
COP(=S)(OC)SCn1nnc2ccccc2c1=O,·,·,89*,·,3,74*,·
O=P(Nc1ccccc1)(Nc1ccccc1)Oc1ccccc1,-2,0,-1,-4,-2,·,·
O=C(COc1ccc(Cl)cc1)N(c1ccccc1Cl)C1CN2CCC1CC2 (stereo not drawn),3,-1,0,1,5,·,·
C/C(=N\Nc1ccccc1)c1c(O)[nH]c(=O)[nH]c1=O,2,-7,3,-2,1,·,·
CCCCCSc1cc(OC)c(CCN)cc1OC,-1,3,2,-1,19*,·,2
COc1ccc2c(c1)NP(=S)(c1ccccc1)N2C (stereo not drawn),·,·,33*,·,5,2,·
N#Cc1c(/N=C/c2c(O)n(Cc3ccco3)c(=O)[nH]c2=O)sc2c1CCCC2,-14,35,26*,-1,4,6,·
O=C1NC(=O)C(=Cc2ccc3c(c2)OCO3)C(=O)N1,-7,1,25*,-2,-2,1,·
CC/C(=N\N1CCCCCC1)c1c(O)n(-c2ccc(C)cc2)c(=O)[nH]c1=O,-9,-6,3,1,5,·,·
Cc1ccc(S(=O)(=O)Oc2ccccc2C=C2C(=O)N(C)C(=O)N(C)C2=O)cc1,·,10,30*,2,5,-1,·
CN1C(=O)C(=Cc2ccc(Sc3ccccc3)o2)C(=O)N(C)C1=O,-4,6,10,-7,-53,·,·
CN1C(=O)C(=Cc2ccc(Sc3ccccc3)o2)C(=O)N(C)C1=S,·,-43,36*,-17,-12,76*,·
NC(N)=N/N=C/c1ccc(N(c2ccccc2)c2ccccc2)cc1,·,9,0,2,22*,·,36*
COC(=O)C1=C(c2ccc(OCc3ccccc3)cc2)C[C@@H]2CC[C@H]1N2C(=O)NCc1ccc(C(C)(C)C)cc1,·,·,-1,·,-3,·,·
Cc1cc(OCC(=O)N2CCC(C(N)=O)CC2)c2c3c(c(=O)oc2c1)CCCC3,·,0,-1,1,18*,·,6
CCCNC(=O)c1c(N)n(Cc2ccco2)c2nc3ccccc3nc12,-4,17,·,-15,·,·,·
Cc1ccnc(NS(=O)(=O)c2ccc(N=Cc3c(O)n(C)c(=O)n(C)c3=O)cc2)n1,-8,2,0,-1,-4,·,·
CCOC(=O)c1c(N)n(Cc2ccc(OC)cc2)c2nc3ccccc3nc12,-12,·,1,·,-9,·,·
CC1([N+](=O)[O-])COP(=O)(Nc2cccc(Br)c2)OC1 (stereo not drawn),·,·,-5,·,1,·,·
Cc1ccc(OCCn2cccc2/C=C2/C(=O)NC(=O)N(Cc3ccco3)C2=O)cc1,-4,6,32*,-7,-5,12,·
CCOP(=O)(OCC)C(NC(=O)c1ccccc1C)C(Cl)(Cl)Cl (stereo not drawn),-3,4,-2,0,19*,·,2
CN(C)c1ccc(CCN2CCOCC2)cc1,·,4,-1,-6,-1,·,·
O=C1CC(N2CCC(n3c(=O)[nH]c4ccccc43)CC2)C(=O)N1c1ccc(F)cc1 (stereo not drawn),-2,-10,45*,0,-7,3,·
SMILES,RBBP9 inhibitor,GSTO1 counter,PRMT1 FP inh,PAD4 FP inh,SIAE primary,PRMT1 confirm,SIAE confirm
CN1C(=O)C(c2ccc([N+](=O)[O-])cc2[N+](=O)[O-])C(=O)N(C)C1=O,·,15,3,2,1,·,·
CCOC(=O)C1(CCOc2ccccc2)CCN(C2Cc3ccccc3C2)CC1,4,-6,-2,0,4,·,·
CCCCN1C(=O)/C(=C/c2ccc(N3CCCCCC3)cc2)C(=O)NC1=S,-10,-8,·,-15,·,·,·
CCCCn1c(O)c(/C=N/N2CCOCC2)c(=O)[nH]c1=S,-4,-5,0,-1,19*,·,2
O=C1NC(=S)NC(=O)C1=Cc1ccc(OCC(=O)N2CCCC2)cc1,·,1,10,1,1,·,·
O=C1CC(=O)N(Cc2ccccc2)C(=S)N1,·,9,32*,-6,-16,5,·
COc1ccc(OC)c(N2C(=O)NC(=O)/C(=C/c3ccc([N+](=O)[O-])s3)C2=O)c1,-5,24,28*,-11,0,58*,·
COc1ccc(/C=C2/C(=O)NC(=O)N(Cc3ccco3)C2=O)cc1,-8,23,·,-4,·,·,·
